The results in this text go back to the RNAGym collection of RNA variant scans (doi:10.1002/anie.201605470).

B1: Osa-1-4 twister ribozyme (parent)
chain: CCGCCUAACACUGCCAAUGCCGGUCCCAAGCCCGGAUAAAAGUGGAGGGGGCGG

The series covers variants of B1. As to the kind of experiment: self-cleavage, relative activity (ratio to wild type); higher = more cleavage; co-transcriptional. The essentials:
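The 48 positions downstream of the cleavage site in a 54-nucleotide Oryza sativa twister ribozyme template were synthesised at 97 % wild-type base and 1 % of each other base. The template was transcribed in vitro at 37 °C for 2 h, with self-cleavage allowed during transcription. Reads with or without upstream sequence after deep sequencing marked cleavage status, and relative activity is fraction cleaved normalised to wild type.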
For the variant CCGCCUAAUACUGCCAAUGCAGGUCCCAAGCCCGGAUAAAAGUGGAGGGGGCGG [C21A C9U], the self-cleavage turned out to be 0.1.

Take CCGCCUAAAACUGCCAAUGCAGGUCCCAAGCCCGGAUAAAAGUGGAGGGGGCGG [C21A C9A]: the self-cleavage is 0.07.

For CCGCCUAAGACUGCCAAUGCAGGUCCCAAGCCCGGAUAAAAGUGGAGGGGGCGG [C21A C9G], the self-cleavage is 0.11.

Regarding CCGCCUAACACCGCCAAUGUCGGUCCCAAGCCCGGAUAAAAGUGGAGGGGGCGG [C20U U12C], the self-cleavage was found to be 0.49.

In the case of CCGCCUAACACAGCCAAUGUCGGUCCCAAGCCCGGAUAAAAGUGGAGGGGGCGG [C20U U12A], the self-cleavage came to 0.83.

In the case of CCGCCUAACACGGCCAAUGUCGGUCCCAAGCCCGGAUAAAAGUGGAGGGGGCGG [C20U U12G], the self-cleavage was determined as 0.46.

With CCGCCUAACACUGCCAACGUCGGUCCCAAGCCCGGAUAAAAGUGGAGGGGGCGG [C20U U18C], the self-cleavage is 0.87.

For the variant CCGCCUAACACUGCCAAGGUCGGUCCCAAGCCCGGAUAAAAGUGGAGGGGGCGG [C20U U18G], the self-cleavage turned out to be 0.82.

As to CCGCCUAACACUGCCAAAGUCGGUCCCAAGCCCGGAUAAAAGUGGAGGGGGCGG [C20U U18A], the self-cleavage was found to be 0.86.

On to CCGCCUAACACUGCCAAUGUCGGUCCCAAGCCCGGAUAAAAGUGGAGGGGGCGU [C20U G54U], for which the self-cleavage is 0.85.

As to CCGCCUAACACUGCCAAUGUCGGUCCCAAGCCCGGAUAAAAGUGGAGGGGGCGA [C20U G54A], the self-cleavage turned out to be 0.75.

As to CCGCCUAACACUGCCAAUGUCGGUCCCAAGCCCGGAUAAAAGUGGAGGGGGCGC [C20U G54C], the self-cleavage is 0.84.

For the variant CCGCCUAACACUGCCAAUGCAGGUCCAAAGCCCGGAUAAAAGUGGAGGGGGCGG [C21A C27A], the self-cleavage is 0.08.

Consider CCGCCUAACACUGCCAAUGCAGGUCCGAAGCCCGGAUAAAAGUGGAGGGGGCGG [C21A C27G], for which the self-cleavage is 0.04.

For the variant CCGCCUAACACUGCCAAUGCAGGUCCUAAGCCCGGAUAAAAGUGGAGGGGGCGG [C21A C27U], the self-cleavage is 0.08.

On to CCGCCUAACACUGCCAAUGUCGCUCCCAAGCCCGGAUAAAAGUGGAGGGGGCGG [C20U G23C], for which the self-cleavage amounted to 0.05.

For CCGCCUAACACUGCCAAUGUCGUUCCCAAGCCCGGAUAAAAGUGGAGGGGGCGG [C20U G23U], the self-cleavage was 0.13.

For the variant CCGCCUAACACUGCCAAUGUCGAUCCCAAGCCCGGAUAAAAGUGGAGGGGGCGG [C20U G23A], the self-cleavage came to 0.27.

Turning to CCGCCUAACACUGCCAAUGUCGGUCCCAAGCCCGGAUAAAAGUGGAGGGAGCGG [C20U G50A], the self-cleavage turned out to be 0.92.

In the case of CCGCCUAACACUGCCAAUGUCGGUCCCAAGCCCGGAUAAAAGUGGAGGGUGCGG [C20U G50U], the self-cleavage was 0.95.

CCGCCUAACACUGCCAAUGUCGGUCCCAAGCCCGGAUAAAAGUGGAGGGCGCGG [C20U G50C]: the self-cleavage was found to be 0.87.

For the variant CCGCCUAACACUGCCAAUGUCGGUCCCAAGCCCGGAUAAAAGUGGAGUGGGCGG [C20U G48U], the self-cleavage was determined as 0.1.

CCGCCUAACACUGCCAAUGUCGGUCCCAAGCCCGGAUAAAAGUGGAGCGGGCGG [C20U G48C]: the self-cleavage is 0.1.

Consider CCGCCUAACACUGCCAAUGUCGGUCCCAAGCCCGGAUAAAAGUGGAGAGGGCGG [C20U G48A], for which the self-cleavage worked out at 0.1.

As for CCGCCUAACACUGCCAAUGCAGGUCCCAAGCCCGGAUAAAAGUGGAGGGGGCGG [C21A], the self-cleavage was 0.93.

CCGCCUAACACUGCCAAUGUCGGUCCCAAGCCCGGAUAAAAGUGGAUGGGGCGG [C20U G47U]: the self-cleavage was 0.29.

Take CCGCCUAACACUGCCAAUGUCGGUCCCAAGCCCGGAUAAAAGUGGACGGGGCGG [C20U G47C]: the self-cleavage stood at 0.15.

As for CCGCCUAACACUGCCAAUGUCGGUCCCAAGCCCGGAUAAAAGUGGAAGGGGCGG [C20U G47A], the self-cleavage was 0.28.

For CCGCCUAACACUGCCAAUGCAGGUCCCAAGCCUGGAUAAAAGUGGAGGGGGCGG [C21A C33U], the self-cleavage was 0.07.

As for CCGCCUAACACUGCCAAUGCAGGUCCCAAGCCGGGAUAAAAGUGGAGGGGGCGG [C21A C33G], the self-cleavage worked out at 0.03.

For the variant CCGCCUAACACUGCCAAUGCAGGUCCCAAGCCAGGAUAAAAGUGGAGGGGGCGG [C21A C33A], the self-cleavage was 0.09.

With CCGCCUAACACUGCCAAUGCAGGUCCCAAGCACGGAUAAAAGUGGAGGGGGCGG [C21A C32A], the self-cleavage turned out to be 0.08.

For the variant CCGCCUAACACUGCCAAUGCAGGUCCCAAGCUCGGAUAAAAGUGGAGGGGGCGG [C21A C32U], the self-cleavage came to 0.07.

CCGCCUAACACUGCCAAUGCAGGUCCCAAGCGCGGAUAAAAGUGGAGGGGGCGG [C21A C32G]: the self-cleavage stood at 0.09.

For the variant CCGCCUAACACUGCCAAUGUCGGUCCCAAGCCCGGAUAAAAGUCGAGGGGGCGG [C20U G44C], the self-cleavage is 0.88.

As to CCGCCUAACACUGCCAAUGUCGGUCCCAAGCCCGGAUAAAAGUAGAGGGGGCGG [C20U G44A], the self-cleavage amounted to 0.87.

As to CCGCCUAACACUGCCAAUGUCGGUCCCAAGCCCGGAUAAAAGUUGAGGGGGCGG [C20U G44U], the self-cleavage stood at 0.87.

On to CCGCCUAACACUGCCAAUGUCGGACCCAAGCCCGGAUAAAAGUGGAGGGGGCGG [C20U U24A], for which the self-cleavage amounted to 0.44.

For the variant CCGCCUAACACUGCCAAUGUCGGCCCCAAGCCCGGAUAAAAGUGGAGGGGGCGG [C20U U24C], the self-cleavage came to 0.38.

Consider CCGCCUAACACUGCCAAUGUCGGGCCCAAGCCCGGAUAAAAGUGGAGGGGGCGG [C20U U24G], for which the self-cleavage is 0.08.

CCGCCUAACACUGCCAAUGUCGGUCCCAAGCCCGGAUAAAAGUGGAGGGGUCGG [C20U G51U]: the self-cleavage was 0.63.

Take CCGCCUAACACUGCCAAUGUCGGUCCCAAGCCCGGAUAAAAGUGGAGGGGCCGG [C20U G51C]: the self-cleavage came to 0.11.

CCGCCUAACACUGCCAAUGUCGGUCCCAAGCCCGGAUAAAAGUGGAGGGGACGG [C20U G51A]: the self-cleavage worked out at 0.85.

For the variant CCGCCUAACACUGCCAAUGUCGGUCCCAACCCCGGAUAAAAGUGGAGGGGGCGG [C20U G30C], the self-cleavage was 0.06.

Regarding CCGCCUAACACUGCCAAUGUCGGUCCCAAACCCGGAUAAAAGUGGAGGGGGCGG [C20U G30A], the self-cleavage was 0.05.

CCGCCUAACACUGCCAAUGUCGGUCCCAAUCCCGGAUAAAAGUGGAGGGGGCGG [C20U G30U]: the self-cleavage stood at 0.04.

For CCGCCUAACACUGCCAAUGUCGGUCCCAAGCCCUGAUAAAAGUGGAGGGGGCGG [C20U G34U], the self-cleavage was determined as 0.82.

In the case of CCGCCUAACACUGCCAAUGUCGGUCCCAAGCCCCGAUAAAAGUGGAGGGGGCGG [C20U G34C], the self-cleavage stood at 0.31.

On to CCGCCUAACACUGCCAAUGUCGGUCCCAAGCCCAGAUAAAAGUGGAGGGGGCGG [C20U G34A], for which the self-cleavage was found to be 0.95.
